Data set [1] in a line: Cytotoxicity against human HCT15 cells by sulforhodamine B bioassay. It is filed as functional, cell-based. The note with it: HCT-15. In a few lines:
(§1)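 Sulforhodamine B assay on cultured human tumor cell lines A549, SK-OV-3, A498 and HCT15. Run at the Korea Research Institute of Chemical Technology.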

The subject of the next data set is A549. Nature of the data set: Cytotoxicity against human A549 cells by sulforhodamine B bioassay. It is filed as functional, cell-based. The gist of the method: as §1
The nature of data set [2]: Cytotoxicity against mouse BV2 cells by MTT assay. More on the design: concentration or dose not given beside the values. As to conditions: bv-2. Background: Formazan colour is commonly taken as a measure of viable cells.
Data set [3] can be described thus: Cytotoxicity against human SKOV3 cells by sulforhodamine B bioassay. It is filed as functional, cell-based. As to conditions: SK-OV-3. In a few lines: as §1
The nature of data set [4]: Antineuroinflammatory activity against mouse BV2 cells assessed as inhibition of LPS-induced NO production treated with compound 30 mins and challenged with LPS for 24 hrs. The note with it: BV-2.
The test system of another data set is SK-MEL-2. Nature of the data set: Cytotoxicity against human SK-MEL-2 cells by sulforhodamine B bioassay. It is filed as functional, cell-based.

Molecules are shown by their SMILES.

`O=C(/C=C/c1ccc(O)cc1)O[C@H]1[C@H](O[C@@H]2CCCC[C@H]2O)O[C@H](CO)[C@@H](O)[C@@H]1O`: the IC50 (in general, the midpoint of a concentration-inhibition curve) is greater than 10 µM in data set [1], greater than 10 µM in the data set with A549, greater than 10 µM in data set [3] and 20.5 µM in data set [4]. In addition, the Activity in data set [2] came out at 107.2%.

In the case of `O=C(/C=C\c1ccc(O)cc1)O[C@H]1[C@H](O[C@@H]2CCCC[C@H]2O)O[C@H](CO)[C@@H](O)[C@@H]1O`, the IC50 in data set [1] is greater than 10 µM; with A549, greater than 10 µM; in data set [3] it was greater than 10 µM; in data set [4], 6.6 µM. Moreover, the Activity in data set [2] is reported as 102.5%.

Consider `O=C(/C=C/c1ccc(O)cc1)OC[C@H]1O[C@@H](O[C@@H]2CCCC[C@H]2O)[C@H](O)[C@@H](O)[C@@H]1O`, for which the IC50 in data set [1] was greater than 10 µM; in the data set on A549 it was greater than 10 µM; in data set [3], greater than 10 µM; in data set [4], 14.8 µM. In addition, the Activity in data set [2] is recorded as 100.7%.

Consider `O=C(/C=C\c1ccc(O)cc1)OC[C@H]1O[C@@H](O[C@@H]2CCCC[C@H]2O)[C@H](O)[C@@H](O)[C@@H]1O`, for which the IC50 (in data set [1]; in the data set with A549; in data set [3]) was greater than 10 µM throughout.

As for `O=C(OC[C@H]1O[C@@H](O[C@@H]2CCCC[C@H]2O)[C@H](O)[C@@H](O)[C@@H]1O)c1ccc(O)cc1`, the half-maximal inhibitory concentration (IC50) (in data set [1]; with A549; in data set [3]) was greater than 10 µM in each case.

As for `O=C(/C=C/c1ccc(O)cc1)O[C@H]1[C@H](O[C@H]2CCCC[C@@H]2O)O[C@H](CO)[C@@H](O)[C@@H]1O`, the IC50 is greater than 10 µM in data set [1], greater than 10 µM in the data set on A549, greater than 10 µM in data set [3] and 15.5 µM in data set [4]. Further, in data set [2], the Activity turned out to be 93.6%.

For the molecule `O=C(/C=C\c1ccc(O)cc1)O[C@@H]1[C@H](O[C@H]2CCCC[C@@H]2O)O[C@H](CO)[C@@H](O)[C@H]1O`, the IC50 in data set [1] was greater than 10 µM; with A549, greater than 10 µM; in data set [3], greater than 10 µM; in data set [4], 18.1 µM. For the same molecule, in data set [2], the Activity is 96.2%.

Take `O=C(/C=C\c1ccc(O)cc1)O[C@@H]1[C@H](O[C@@H]2CCCC[C@@H]2O)O[C@H](CO)[C@@H](O)[C@H]1O`: the IC50 (in data set [1]; in the data set on A549; in data set [3]) was greater than 10 µM throughout.

Take `O=C(/C=C/c1ccc(O)cc1)O[C@H]1[C@H](O[C@H]2CCCC[C@H]2O)O[C@H](CO)[C@@H](O)[C@@H]1O`: the IC50 (in data set [1]; in the data set on A549; in data set [3]) was greater than 10 µM each time.

As for `O=C(/C=C\c1ccc(O)cc1)O[C@H]1[C@H](O[C@H]2CCCC[C@H]2O)O[C@H](CO)[C@@H](O)[C@@H]1O`, the concentration for half-maximal inhibition (IC50) (in data set [1]; with A549; in data set [3]) was greater than 10 µM in each case.

For the molecule `O=C(/C=C/c1ccc(O)cc1)OC[C@H]1O[C@@H](O[C@H]2CCCC[C@H]2O)[C@H](O)[C@@H](O)[C@@H]1O`, the IC50 (in data set [1]; in the data set on A549; in data set [3]) was greater than 10 µM each time.

As for `O=C(/C=C\c1ccc(O)cc1)OC[C@H]1O[C@@H](O[C@H]2CCCC[C@H]2O)[C@H](O)[C@@H](O)[C@@H]1O`, the IC50 (in data set [1]; in the data set on A549; in data set [3]) was greater than 10 µM each time.

For `O=C(/C=C/c1ccc(O)cc1)O[C@H]1[C@H](O[C@@H]2CCCC[C@@H]2O)O[C@H](CO)[C@@H](O)[C@@H]1O`, the IC50 (in data set [1]; with A549; in data set [3]) was greater than 10 µM throughout.

In the case of `COc1cccc2c1C(=O)c1c(O)c3c(c(O)c1C2=O)C[C@@](O)(C(=O)CO)C[C@@H]3O[C@H]1C[C@H](N)[C@H](O)[C@H](C)O1` [DOXORUBICIN], the IC50 in data set [1] was 0.108 µM; with A549 it was 0.0014 µM; in data set [3] it was 0.0217 µM; in the data set with SK-MEL-2, 0.0025 µM.

Take `CNC(=N)NCCC[C@H](N)C(=O)O` [TILARGININE]: in data set [2], the Activity is 99.8%. Also, in data set [4], the half-inhibitory concentration (IC50) is 24.3 µM.

The record behind these values is ChEMBL document CHEMBL3352724, “Phenolic Glycosides from the Twigs of Salix glandulosa” (J Nat Prod, 2014).
